Tests used:
Canis familiaris [1] = experiment: Myocardial contractility in an acutely instrumented anesthetized dog model at 0.03 mg/kg intravenous dose; assay type: functional, Canis lupus familiaris, Myocardium
In short: (§1)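 Adult mongrel dogs of either sex, anesthetized with pentobarbital 35 mg/kg IV and maintained by infusion at 5 mg/kg per h. Control data collected for 30 min. Drug given IV in saline (or dilute HCl/NaOH diluted with saline), 0.1 mL/kg over 1 min. Ascending doses, usually half-log apart, 10-30 min between doses, one compound per dog. Recorded LV dP/dtmax, heart rate and aortic pressure as % change from control.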

Canis familiaris [2] = experiment: Mean arterial blood pressure (MABP) in an acutely instrumented anesthetized dog model at 0.01 mg/kg intravenous dose; assay type: functional, Canis lupus familiaris; in short: as §1
Canis familiaris [3] = experiment: Mean arterial blood pressure (MABP) in an acutely instrumented anesthetized dog model at 0.03 mg/kg intravenous dose; assay type: functional, Canis lupus familiaris; in short: as §1
Canis familiaris [4] = experiment: Mean arterial blood pressure (MABP) in an acutely instrumented anesthetized dog model at 0.1 mg/kg intravenous dose; assay type: functional, Canis lupus familiaris; in short: as §1
Canis familiaris [5] = experiment: Myocardial contractility in an acutely instrumented anesthetized dog model at 0.001 mg/kg intravenous dose; assay type: functional, Canis lupus familiaris, Myocardium; in short: as §1
Canis familiaris [6] = experiment: Myocardial contractility in an acutely instrumented anesthetized dog model at 0.01 mg/kg intravenous dose; assay type: functional, Canis lupus familiaris, Myocardium; settings: dose 0.1 mg/kg, in the assay text read “0.1 mg/kg” for “0.01 mg/kg”; in short: as §1
Canis familiaris [7] = experiment: Myocardial contractility in an acutely instrumented anesthetized dog model at […] intravenous dose; assay type: functional, Canis lupus familiaris, Myocardium
Canis familiaris [8] = experiment: Myocardial contractility in an acutely instrumented anesthetized dog model at 1 mg/kg intravenous dose; assay type: functional, Canis lupus familiaris, Myocardium; in short: as §1
Canis familiaris [9] = experiment: Heart rate (HR) in an acutely instrumented anesthetized dog model at 0.03 mg/kg intravenous dose; assay type: functional, Canis lupus familiaris; in short: as §1
Canis familiaris [10] = experiment: Heart rate (HR) in an acutely instrumented anesthetized dog model at 0.1 mg/kg intravenous dose; assay type: functional, Canis lupus familiaris; in short: as §1
Canis familiaris [11] = experiment: Heart rate (HR) in an acutely instrumented anesthetized dog model at […] intravenous dose; assay type: functional, Canis lupus familiaris
Canis familiaris [12] = experiment: Heart rate (HR) in an acutely instrumented anesthetized dog model at 1 mg/kg intravenous dose; assay type: functional, Canis lupus familiaris; in short: as §1
Canis familiaris [13] = experiment: Mean arterial blood pressure (MABP) in an acutely instrumented anesthetized dog model at 1 mg/kg intravenous dose; assay type: functional, Canis lupus familiaris; in short: as §1
Canis familiaris [14] = experiment: Heart rate (HR) in an acutely instrumented anesthetized dog model at 0.01 mg/kg intravenous dose; assay type: functional, Canis lupus familiaris; in short: as §1
Canis familiaris [15] = experiment: Change from control in mean arterial blood pressure (MABP) in an acutely instrumented anesthetized dog model at […] intravenous dose
Canis familiaris [16] = experiment: Mean arterial blood pressure (MABP) in an acutely instrumented anesthetized dog model at 0.001 mg/kg intravenous dose; assay type: functional, Canis lupus familiaris; in short: as §1
Canis familiaris [17] = experiment: Mean arterial blood pressure (MABP) in an acutely instrumented anesthetized dog model at 0.003 mg/kg intravenous dose; assay type: functional, Canis lupus familiaris; in short: as §1
Canis familiaris [18] = experiment: Heart rate (HR) in an acutely instrumented anesthetized dog model at 0.001 mg/kg intravenous dose; assay type: functional, Canis lupus familiaris; in short: as §1
Canis familiaris [19] = experiment: Heart rate (HR) in an acutely instrumented anesthetized dog model at 0.003 mg/kg intravenous dose; assay type: functional, Canis lupus familiaris; in short: as §1
Canis familiaris [20] = experiment: Myocardial contractility in conscious dog model after 34-40 minutes at 0.1 mg/kg oral administration, range 5-10; assay type: functional, Canis lupus familiaris, Myocardium
In short: (§2)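 Conscious, fasted adult mongrel dogs with surgically implanted devices for ECG, aortic pressure and flow, and LV pressure. Drug given by gavage as a solution or suspension, in single or multiple doses. Contractility recorded as % increase 34-40 min after dosing, with duration of response noted. Mean ± SEM; Student's t test, p < 0.05.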

Canis familiaris [21] = experiment: Myocardial contractility in conscious dog model after 34-40 minutes at […] oral administration, activity >3 hr (p<0.05); assay type: functional, Canis lupus familiaris, Myocardium
Canis familiaris [22] = experiment: Myocardial contractility in conscious dog model after 34-40 minutes at 1 mg/kg oral administration, activity >4 hr; assay type: functional, Canis lupus familiaris, Myocardium; in short: as §2
Canis familiaris [23] = experiment: Myocardial contractility in conscious dog model after 34-40 minutes at 1 mg/kg oral administration, activity 3-4 hr (p<0.05); assay type: functional, Canis lupus familiaris, Myocardium; in short: as §2
[24] = dose 0.01 mg/kg, in the assay text read “0.01 mg/kg” for “0.001 mg/kg”

Structure (SMILES) | Change from Control (LV dp/dt) (Canis familiaris [1]) | MABP change from control (Canis familiaris [2]) | MABP % change from control (Canis familiaris [3]) | MABP change from control (Canis familiaris [4]) | Change from Control (LV dp/dt) (Canis familiaris [5]; [24]) | Change from Control (LV dp/dt) (Canis familiaris [6]) | Change from Control (LV dp/dt) (Canis familiaris [7]) | Change from Control (LV dp/dt) (Canis familiaris [8]) | HR change from control (Canis familiaris [9]) | HR change from control (Canis familiaris [10]) | HR change from control (Canis familiaris [11]) | HR change from control (Canis familiaris [12]) | MABP change from control (Canis familiaris [13]) | HR change from control (Canis familiaris [14]) | MABP change from control (Canis familiaris [15]) | also measured
Cc1nc(O)c(C#N)c(C)c1-c1ccc(-n2ccnc2)cc1 | 86% | 0% | -6 | -17.5% | 21% | 137% | 160% | 135% | 2% | 15% | 16% | 26% | -49% | 1% | -35% | –
Cc1c(-c2ccc(-n3ccnc3)cc2)cnc(O)c1C#N | 12% | 1.5% | 4.7 | 5.5% | 2.5% | 21% | 54% | 125.5% | 2% | 4.5% | 7.5% | 19.5% | -2.5% | -0.5% | 9.7% | –
Cc1nc(O)ccc1-c1ccc(-n2ccnc2)cc1 | 85% | -2.5% | -2 | -9.5% | 36% | 109% | 121% | 122% | 9% | 17% | 26% | 29% | -19.5% | 3% | -20% | –
Cc1nc(O)c(C#N)cc1-c1ccc(-n2ccnc2)cc1 | 122.7% | 0.75% | -2.2 | -9.7% | 50.3% | 154% | – | – | 14% | 34.7% | – | – | – | 4.5% | – | MABP (Canis familiaris [16]): -1; MABP change from control (Canis familiaris [17]): 1.7%; Change from Control (LV dp/dt) (Canis familiaris [5]): 4.5%; HR change from control (Canis familiaris [18]): 1%; HR change from control (Canis familiaris [19]): 3%; Increase contractility (Canis familiaris [20]): 10%; Increase contractility (Canis familiaris [21]): 35%; Increase contractility (Canis familiaris [22]): 75%
Cc1nc(O)c(N)cc1-c1ccc(-n2ccnc2)cc1 | 80.5% | 0.5% | 1 | -5% | 24.5% | 134.5% | 125.5% | 105.5% | 12% | 18% | 21.5% | 22% | -27.5% | -1.5% | -17.5% | –
Cc1c(-c2ccc(-n3ccnc3)cc2)cc(C#N)c(=O)n1C | 10% | 2% | 1 | 2% | 8% | 16% | 18% | 39% | 0% | 3% | 2% | 3% | 0.5% | 1% | 1.5% | –
Cc1[nH]c(=O)c(C#N)cc1-c1ccncc1 [MILRINONE] | 77.5% | -2% | -8 | -13% | 30.5% | 113% | 142.5% | 148.5% | 13.5% | 27% | 39.2% | 48.5% | -36.9% | 3% | -19.9% | Increase contractility (Canis familiaris [23]): 45%

— ChEMBL document CHEMBL1123756, “Cardiotonic agents. 5. 1,2-Dihydro-5-[4-(1H-imidazol-1-yl)phenyl]-6-methyl-2-oxo-3- pyridinecarbonitriles and related compounds. Synthesis and inotropic activity” (J Med Chem, 1987)
